The target in data set [1] is T1, Solute carrier organic anion transporter family member 2B1 (Homo sapiens, UniProt O94956).
T1 sequence (O94956 whole entry): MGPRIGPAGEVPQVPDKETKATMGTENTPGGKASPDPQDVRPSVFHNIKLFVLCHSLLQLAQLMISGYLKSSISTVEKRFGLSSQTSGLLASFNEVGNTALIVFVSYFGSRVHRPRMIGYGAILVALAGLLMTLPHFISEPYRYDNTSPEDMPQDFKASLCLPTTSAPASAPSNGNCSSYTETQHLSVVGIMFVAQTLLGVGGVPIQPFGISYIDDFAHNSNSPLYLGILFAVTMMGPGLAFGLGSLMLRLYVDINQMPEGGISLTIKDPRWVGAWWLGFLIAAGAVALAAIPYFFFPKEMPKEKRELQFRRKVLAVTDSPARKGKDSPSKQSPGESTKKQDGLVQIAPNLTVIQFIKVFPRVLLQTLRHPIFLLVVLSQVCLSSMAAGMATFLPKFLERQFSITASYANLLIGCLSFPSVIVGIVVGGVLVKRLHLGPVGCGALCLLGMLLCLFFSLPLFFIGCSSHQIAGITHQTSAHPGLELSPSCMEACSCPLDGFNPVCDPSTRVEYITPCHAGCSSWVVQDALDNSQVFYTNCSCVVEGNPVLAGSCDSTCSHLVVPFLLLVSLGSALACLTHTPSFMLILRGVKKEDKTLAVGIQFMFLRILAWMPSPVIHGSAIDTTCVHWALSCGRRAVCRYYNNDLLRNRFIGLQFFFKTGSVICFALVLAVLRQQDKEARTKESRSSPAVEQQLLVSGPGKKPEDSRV
The experiment in a line: Substrate activity at human OATP2B1 expressed in HEK293 cells assessed as compound uptake by HPLC-UV method relative to control. The data set is classed as ADME, cell-based.

Data set [2] is described as follows: Drug uptake in mock transfected HEK293 cells in presence of OATP2B1 inhibitor rifampicin by HPLC-UV method. The data set is classed as ADME, cell-based. The conditions noted are these: human.
For another data set, the system named is HT-29. In words: […] for human HT-29 cells assessed as reduction in cell viability after 72 hrs by MTT assay. The data set is classed as functional. The procedure, abridged: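 HT29 cells were cultured in RPMI-1640 with glutamine and 10% FBS, seeded at 2000–7500 cells/well, and exposed for 72 h to drug in DMSO (final DMSO <0.1%). MTT was added at 0.83 mg mL−1 final and incubated overnight, then cells were lysed in SDS/HCl and read at 570 nm. Survival was expressed as percent of drug-free control; five replicate wells.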

In the next data set the test system is Mus musculus. The experiment in a line: Ratio of compound MTD to CA4 MTD in ip dosed DBA/2 mouse assessed as reduction in 15% body weight administered as daily dose for 3 days. The data set is classed as ADME, organism-based. The settings on record: in vivo, 72 h.
The target in data set [3] is T1, Solute carrier organic anion transporter family member 2B1. In words: Substrate activity at human OATP2B1 expressed in HEK293 cells assessed as compound uptake in presence of OATP2B1 inhibitor rifampicin by HPLC-UV method. The format is ADME, cell-based.
Data set [4] is described as follows: Ratio of CA4 aqueous solubility to test compound aqueous solubility. The conditions noted are these: buffer. The data set is classed as physicochemical.
Data set [5] in a line: Drug uptake in mock transfected HEK293 cells by HPLC-UV assay. The data set is classed as ADME, cell-based. The settings on record: human.

Regarding `COc1ccc(/C=C\c2cc(OC)c(OC)c(OC)c2)cc1O[C@@H]1O[C@H](CO)[C@@H](O)[C@H](O)[C@H]1O`, the Drug uptake was 60% in data set [1], “Active” in data set [2] and “Active” in data set [3]. For the same molecule, the “Ratio IC50” value with HT-29 is recorded as 9.59. Also, the Ratio is reported as 16 in the data set with Mus musculus and 610 in data set [4].
Regarding `COc1ccc(/C=C\c2cc(OC)c(OC)c(OC)c2)cc1O` [COMBRETASTATIN A4], the Drug uptake entry in data set [5] is recorded as “Active”.

The values are drawn from ChEMBL document CHEMBL4257448, “Deciphering the origins of molecular toxicity of combretastatin A4 and its glycoconjugates: interactions with major drug transporters and their safety profiles in vitro and in vivo” (Medchemcomm, 2017).
